This note sets out measurements from ChEMBL document CHEMBL4257566, “Design, synthesis and structure-based optimization of novel isoxazole-containing benzamide derivatives as FtsZ modulators” (Eur J Med Chem, 2018).

≈ marks a conversion by molar mass, not a printed value. Calls of active or inactive are those of the source.

Series [1] concerns Bacillus subtilis. Description: Antibacterial activity against Bacillus subtilis ATCC 9372 after 24 hrs by broth microdilution based CLSI method. Format: functional. The conditions noted are these: ATCC 9372, 24 h. On the technique in general: Dilution methods test growth across graded concentrations, often in twofold steps.
The subject of series [2] is Bacillus pumilus. Description: Antibacterial activity against Bacillus pumilus CMCC63202 after 24 hrs by broth microdilution based CLSI method. The conditions noted are these: CMCC63202, 24 h. Format: functional.
In series [3] the test system is Staphylococcus aureus. Description: Antibacterial activity against Staphylococcus aureus ATCC 25923 after 24 hrs by broth microdilution based CLSI method. To be noted: ATCC 25923, 24 h. Type of series: functional.
The subject of series [4] is Staphylococcus aureus. The series can be described thus: Antibacterial activity against methicillin-resistant Staphylococcus aureus ATCC 43300 after 24 hrs by broth microdilution based CLSI method. Format: functional. The conditions noted are these: ATCC 43300, 24 h.
Series [5] concerns Staphylococcus aureus. Description: Antibacterial activity against clinical isolate of penicillin-resistant Staphylococcus aureus after 24 hrs by broth microdilution based CLSI method. Type of series: functional.
The test system of series [6] is Escherichia coli. The series can be described thus: Antibacterial activity against Escherichia coli ATCC 25922 after 24 hrs by broth microdilution based CLSI method. Type of series: functional. The conditions noted are these: ATCC 25922, 24 h.
Series [7] has as its system Pseudomonas aeruginosa. The series can be described thus: Antibacterial activity against Pseudomonas aeruginosa ATCC 27853 after 24 hrs by broth microdilution based CLSI method. To be noted: ATCC 27853, 24 h. Format: functional.
The test system of series [8] is Staphylococcus aureus. The series can be described thus: Bactericidal activity against Staphylococcus aureus ATCC 25923 incubated for 24 hrs followed by plating onto tryptic soy agar plates and further incubated for 24 hrs by broth microdilution based CLSI method. Type of series: functional. The conditions noted are these: ATCC 25923, 24 h.
Series [9] has as its system Staphylococcus aureus. The series can be described thus: Bactericidal activity against methicillin-resistant Staphylococcus aureus ATCC 43300 incubated for 24 hrs followed by plating onto tryptic soy agar plates and further incubated for 24 hrs by broth microdilution based CLSI method. Format: functional. The conditions noted are these: ATCC 43300, 24 h. In a few lines:
(§1)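 MBC taken from the CLSI broth microdilution plates. These held 2-fold serial dilutions from 64 to 0.125 µg/mL in cation-adjusted Mueller-Hinton broth, seeded with log-phase bacteria and incubated aerobically for 24 h at 37 °C. Well aliquots were plated on TSA and colonies counted after 24 h. MBC is the lowest concentration giving a ≥3-log CFU reduction.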

The test system of series [10] is Staphylococcus aureus. Description: Bactericidal activity against clinical isolate of penicillin-resistant Staphylococcus aureus incubated for 24 hrs followed by plating onto tryptic soy agar plates and further incubated for 24 hrs by broth microdilution based CLSI method. Type of series: functional. The method in brief: as §1
Series [11] has as its system Staphylococcus aureus. Description: Selectivity ratio of MBC for Staphylococcus aureus ATCC 25923 to MIC for Staphylococcus aureus ATCC 25923. Format: functional.
Series [12] deals with Staphylococcus aureus. Description: Selectivity ratio of MBC for methicillin-resistant Staphylococcus aureus ATCC 43300 to MIC for methicillin-resistant Staphylococcus aureus ATCC 43300. Format: functional. In a few lines: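 Ratio of MBC to MIC. Both come from the same CLSI broth microdilution run: 2-fold dilutions from 64 to 0.125 µg/mL in CAMH broth, 24 h at 37 °C. MIC is the last well without turbidity. MBC is the lowest concentration giving a ≥3-log CFU drop after plating on TSA for 24 h. Ratio 1–2 is read as bactericidal, ≥8 as bacteriostatic.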

The test system of series [13] is Bacillus pumilus. Description: Potency index, ratio of PC190723 MIC to test compound MIC for Bacillus pumilus CMCC63202 after 24 hrs by broth microdilution based CLSI method. Type of series: functional.
For series [14], the system named is Staphylococcus aureus. The series can be described thus: Bactericidal activity against methicillin-resistant Staphylococcus aureus ATCC 43300 assessed as reduction in viable bacterial count at 0.5 times MIC after 24 hrs by time-kill assay. Format: functional, organism-based. In a few lines:
(§2)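 Growing culture diluted to about 10⁶ CFU/mL in CAMH broth containing compound, then shaken at 37 °C. At set times, samples were serially diluted tenfold in CAMH broth and three dilutions plated on TSA. CFU/mL counted after 24 h at 37 °C. Detection limit 10³ CFU/mL. Points are the mean of two independent runs, with SD.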

Series [15] has as its system Staphylococcus aureus. The series can be described thus: Bactericidal activity against methicillin-resistant Staphylococcus aureus ATCC 43300 assessed as reduction in viable bacterial count at 1 to 2 times MIC after 12 hrs by time-kill assay. Type of series: functional. In a few lines: as §2
For series [16], the system named is Staphylococcus aureus. Description: Bactericidal activity against methicillin-resistant Staphylococcus aureus ATCC 43300 assessed as reduction in viable bacterial count at 4 times MIC after 6 hrs by time-kill assay. Format: functional, organism-based. The method in brief:
as §2

Series [17] deals with Bacillus pumilus. Description: Antibacterial activity against Bacillus pumilus CMCC63202 assessed as increase in bacterial cell length at 0.5 times MIC after 18 hrs by phase-contrast optical microscopic analysis. Format: functional, organism-based. The method in brief: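 Harvested cells resuspended in PBS, spotted on poly-L-lysine (0.1% w/v) coated slides and cell length examined by phase-contrast microscopy at 40 magnification.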

The subject of series [18] is Staphylococcus aureus. Description: Antibacterial activity against methicillin-resistant Staphylococcus aureus ATCC 43300 infected in mouse assessed as reduction of bacterial burden in blood at 30 mg/kg, ip administered 0.1, 3, 6, 9 and 12 hrs postinfection and measured at 24 hrs post last dose. Format: functional, organism-based.
The subject of series [19] is HeLa. The series can be described thus: Cytotoxicity in human HeLa cells assessed as reduction in cell viability after 36 hrs by MTT assay. Format: cell-based. The method in brief:
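HeLa cells seeded at 10⁴ cells/well and left overnight, then exposed to compound for 36 h. MTT (5 mg/mL solution) added for 4 h at 37 °C, medium replaced by DMSO for 10 min, absorbance read at 570 nm.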
(In general: Tetrazolium dyes change colour on reduction, which living cells bring about.)

The target of series [20] is T1, Cell division protein FtsZ (Bacillus subtilis (strain 168)) (UniProt P17865).
T1 sequence (whole entry): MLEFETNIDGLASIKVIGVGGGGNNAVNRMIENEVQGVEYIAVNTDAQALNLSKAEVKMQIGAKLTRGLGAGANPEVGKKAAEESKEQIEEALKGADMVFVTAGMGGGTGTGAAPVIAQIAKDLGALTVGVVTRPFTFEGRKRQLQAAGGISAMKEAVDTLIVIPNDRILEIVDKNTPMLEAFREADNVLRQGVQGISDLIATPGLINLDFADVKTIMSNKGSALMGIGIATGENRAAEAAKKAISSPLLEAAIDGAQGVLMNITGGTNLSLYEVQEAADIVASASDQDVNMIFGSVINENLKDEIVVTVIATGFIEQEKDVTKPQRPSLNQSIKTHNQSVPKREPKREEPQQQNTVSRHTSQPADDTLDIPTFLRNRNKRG
The series can be described thus: Induction of Bacillus subtilis FtsZ assessed as increase in size of polymer at 10 ug/ml after 20 mins by transmission electron microscopic analysis. The method in brief:
(§3)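 Purified B. subtilis FtsZ incubated with or without compound at room temperature for 20 min in polymerization buffer (50 mM MES, 50 mM KCl, 2 mM magnesium acetate, 1 mM GTP). Samples put on glow-discharged Formvar/carbon copper grids, negatively stained with 1% phosphotungstic acid for 1 min, imaged by TEM at 100 kV.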

In series [21] the target is T1, Cell division protein FtsZ (Bacillus subtilis (strain 168)). Description: Induction of Bacillus subtilis FtsZ assessed as increase in thickness of polymer size at 10 ug/ml after 20 mins by transmission electron microscopic analysis. The method in brief: as §3
For series [22] the target is unchanged. Description: Induction of Bacillus subtilis FtsZ assessed as increase in bundling of protofilament at 10 ug/ml after 20 mins by transmission electron microscopic analysis. The method in brief: as §3
For series [23] the target is unchanged. Description: Induction of Bacillus subtilis FtsZ polymerization at 10 ug/ml in presence of GTP by microtiter plate-based light-scattering assay. In a few lines:
(§4)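 Recombinant purified B. subtilis FtsZ (5 µM) with 1 mM GTP in 50 mM MES, 50 mM KCl, 2 mM magnesium acetate, compound 0–10 µg/mL. Polymerization followed as light scattering (A340) continuously at 25 °C for 30 min. DMSO vehicle and a non-FtsZ control were included.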

Series [24] deals with Mus musculus. Description: Toxicity in mouse infected with methicillin-resistant Staphylococcus aureus ATCC 43300 assessed as mouse death at 30 mg/kg, ip administered 0.1, 3, 6, 9 and 12 hrs postinfection and measured after 1 week. Format: organism-based. The conditions noted are these: in vivo, 168 h. In a few lines: (§5)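 KM mice (about 20 g) infected i.v. with 5.4 × 10⁷ CFU MRSA in 0.1 mL saline. Dosing i.p. in vehicle of 1% DMAC, 30% TEG, 7% HPβCD in water (final), with a vehicle-only group. Deaths recorded for one week after bacterial inoculation.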

The test system of series [25] is Bacillus subtilis. The series can be described thus: Potency index, ratio of PC190723 MIC to test compound MIC for antibacterial activity against Bacillus subtilis ATCC 9372 after 24 hrs by broth microdilution based CLSI method.
Series [26] deals with T1, Cell division protein FtsZ (Bacillus subtilis (strain 168)). Description: Induction of Bacillus subtilis FtsZ polymerization in presence of GTP by microtiter plate-based light-scattering assay. In a few lines:
as §4

The test system of series [27] is Staphylococcus aureus. Description: Bactericidal activity against methicillin-resistant Staphylococcus aureus ATCC 43300 assessed as reduction in viable bacterial count at 8 ug/ml after 24 hrs by time-kill assay. Type of series: functional, organism-based. In a few lines:
as §2

Series [28] concerns Staphylococcus aureus. The series can be described thus: Antibacterial activity against methicillin-resistant Staphylococcus aureus ATCC 43300 infected in mouse assessed as reduction of bacterial burden in blood at 30 mg/kg, ip administered 0.1, 6 hrs postinfection and measured at 24 hrs post last dose. Type of series: functional, organism-based.
Series [29] relates to Mus musculus. Description: Toxicity in mouse infected with methicillin-resistant Staphylococcus aureus ATCC 43300 assessed as mouse death at 30 mg/kg, ip administered 0.1, 6 hrs postinfection and measured after 1 week. Type of series: organism-based. To be noted: in vivo, 168 h. In a few lines: as §5

In general, MIC refers to the lowest concentration found to suppress growth. The low end stands for greater potency, the high end for weaker potency. Broadly, the MBC is the smallest concentration meeting the test's criterion for killing. The term IC50 denotes the concentration at which inhibition is half-maximal. As for `CC(C)(C)c1ccc(-c2cc(COc3ccc(F)c(C(N)=O)c3F)no2)cc1`, the MIC in [1] was 0.015 µg/mL (≈ 0.0388 µM); in series [2], 0.03 µg/mL (≈ 0.0776 µM); in [3], 2 µg/mL (≈ 5.18 µM); in series [4], 2 µg/mL (≈ 5.18 µM); in series [5] it was 4 µg/mL (≈ 10.4 µM); in [6], > 64 µg/mL. In addition, the minimal inhibitory concentration (MIC) in [7] is > 64 µg/mL. The results for the MBC in series [8], in [9] and in series [10] were 4 µg/mL (≈ 10.4 µM), 2 µg/mL (≈ 5.18 µM) and 8 µg/mL (≈ 20.7 µM), respectively. The Ratio in [11] was 2; in series [12], 1; in series [13] it was 32; in [25] it was 32. The outcome in [14] was inactive. In addition, the viable count in series [15] came to 1000 CFU/mL. In addition, the result in [16], in series [17], in series [18], in series [20], in [21] and in series [22] was Active. The result in [23] was Active. Also, the IC50 in series [19] is > 128 µg/mL. Also, the Activity entry in [24] is recorded as “Non-Toxic”.

In series [3], `CC[C@H]1OC(=O)[C@H](C)[C@@H](O[C@H]2C[C@@](C)(OC)[C@@H](O)[C@H](C)O2)[C@H](C)[C@@H](O[C@@H]2O[C@H](C)C[C@H](N(C)C)[C@H]2O)[C@](C)(OC)C[C@@H](C)C(=O)[C@H](C)[C@@H](O)[C@]1(C)O` [CLARITHROMYCIN] came in with an MIC of 0.125 µg/mL (≈ 0.167 µM). Besides, the MBC in [8] is 4 µg/mL (≈ 5.35 µM). Also, the Ratio in series [11] is 32.

`CC(C)(C)c1ccc(-c2cc(COc3ccc(F)c(C(N)=O)c3F)on2)cc1`: the MIC in [1] is 0.03 µg/mL (≈ 0.0776 µM); in [2], 0.25 µg/mL (≈ 0.647 µM); in [3], 8 µg/mL (≈ 20.7 µM); in series [4], 4 µg/mL (≈ 10.4 µM); in series [5] it was 8 µg/mL (≈ 20.7 µM); in series [6] it was > 64 µg/mL. In addition, the minimal inhibitory concentration (MIC) in series [7] was > 64 µg/mL. In addition, the IC50 in series [19] was > 128 µg/mL. For the same compound, the outcome in series [23] was inactive. The Ratio in [25] was >16.

Consider `O=C(O)c1cn(C2CC2)c2cc(N3CCNCC3)c(F)cc2c1=O`, for which, in series [26], the result was inactive.

Take `CC(=O)NC[C@H]1CN(c2ccc(N3CCOCC3)c(F)c2)C(=O)O1` [LINEZOLID]: the MIC was 1 µg/mL (≈ 2.96 µM) in [1]; 1 µg/mL (≈ 2.96 µM) in series [2]; 1 µg/mL (≈ 2.96 µM) in [4]; > 64 µg/mL in series [6]; > 64 µg/mL in [7]. Also, the MBC in [8], in series [9] and in series [10] was 32 µg/mL (≈ 94.9 µM) throughout. Besides, the outcome in [27] and in series [28] was Active. The Activity result in series [29] is on record as “Non-Toxic”.
